ChEMBL document CHEMBL1137713, “Synthesis and antimalarial activity of pyrazolo and pyrimido benzothiazine dioxide derivatives” (2009)
Activity calls are given as the source filed them. The rule behind the calls is not given here.

Tests used:
[1] = system: Plasmodium berghei; assay: Antimalarial activity against chloroquine-sensitive Plasmodium berghei ANKA infected BALB/c mice (Mus musculus) erythrocytes at 10 uM after 18 hrs as reduced hemoglobin hydrolysis; type: functional
Procedure, shortened: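 Trophozoite-rich extract from P. berghei-infected mouse blood (30–50% parasitemia, Percoll-enriched mature forms, saponin-lysed, freeze-thawed) digests native mouse hemoglobin with 10 mM GSH in 0.2 M acetate buffer pH 5.4. Compound is added in DMSO. Incubation is 37 °C for 18 h. Globin 14 kDa band is assessed by SDS-PAGE densitometry against a DMSO control and expressed as % inhibition of hydrolysis.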

[2] = molecular target: T1, Histidine-rich protein PFHRP-II (Plasmodium falciparum) (UniProt P05227); assay: Inhibition of beta-hematin formation assessed as inhibition of flavoprotein polymerization at 5 to 100 mM after 48 hrs; type: functional
T1 sequence (whole entry): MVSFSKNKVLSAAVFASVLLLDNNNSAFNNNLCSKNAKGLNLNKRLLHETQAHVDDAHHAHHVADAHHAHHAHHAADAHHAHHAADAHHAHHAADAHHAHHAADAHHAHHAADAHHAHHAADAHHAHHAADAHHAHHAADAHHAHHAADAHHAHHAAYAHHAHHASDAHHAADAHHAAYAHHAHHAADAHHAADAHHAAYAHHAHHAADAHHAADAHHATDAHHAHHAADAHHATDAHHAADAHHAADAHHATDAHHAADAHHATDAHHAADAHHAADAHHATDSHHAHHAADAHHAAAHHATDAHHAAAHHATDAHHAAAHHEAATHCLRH
Procedure, shortened: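 Hemin chloride in DMSO is mixed with compound in DMSO (100–5 range), tested in triplicate, with water or DMSO controls. Reaction is started with 0.2 M acetate buffer pH 4.4 and run at 37 °C for 48 h. Pellet is washed twice with DMSO, dissolved in 0.2 N NaOH, diluted 1:2 in 0.1 N NaOH, and read at 405 nm. Result is % inhibition of FP polymerization.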

[3] = system: Plasmodium berghei; assay: Antimalarial activity as MST against chloroquine-sensitive Plasmodium berghei ANKA infected BALB/c mice (Mus musculus) erythrocytes at 20 mg/kg intraperitoneal dose for 4 days (RVb=11.66+/-1.66 days); type: functional
[4] = system: Plasmodium berghei; assay: Antimalarial activity against chloroquine-sensitive Plasmodium berghei ANKA infected BALB/c mice (Mus musculus) erythrocytes at 20 mg/kg intraperitoneal dose for 4 days
[5] = system: Plasmodium berghei; assay: Antimalarial activity against chloroquine-sensitive Plasmodium berghei ANKA infected BALB/c mice (Mus musculus) erythrocytes at 20 mg/kg intraperitoneal dose for 4 days as parasitaemia
[6] = system: Plasmodium berghei; assay: Antimalarial activity as parasitaemia against chloroquine-sensitive Plasmodium berghei ANKA infected BALB/c mice (Mus musculus) erythrocytes at 25 mg/kg intraperitoneal dose for 4 days; type: functional
Procedure, shortened: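 Male Balb-C mice infected with 10^6 P. berghei ANKA-infected erythrocytes; n=6. Compound is given as a DMSO stock diluted in 2% saline–Tween 20, ip once daily for 4 days starting 2 h post-infection. Chloroquine is given at 25 mg/kg. Day-4 parasitemia is read from Giemsa smears and survival days are recorded versus untreated controls. Mean ± SEM.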

[7] = system: Plasmodium berghei; assay: Antimalarial activity as MST against chloroquine-sensitive Plasmodium berghei ANKA infected BALB/c mice (Mus musculus) erythrocytes at 25 mg/kg intraperitoneal dose for 4 days (RVb=11.66+/-1.66 days); type: functional

Row | SMILES | inhibition at 10 µM [1] | inhibition [2] | further results
1 | Nc1n[nH]c2c1S(=O)(=O)c1cc(Cl)ccc1N2c1ccccc1 | 0% | < 5% | –
2 | Cc1ccc(C)c(N2c3ccc(Cl)cc3S(=O)(=O)c3c(N)n[nH]c32)c1 | 0% | < 5% | –
3 | Cc1ccccc1N1c2cc(Cl)ccc2S(=O)(=O)c2c(N)n[nH]c21 | 92.3% | < 5% | Activity [3]: 13 days; Activity [4]: inactive; Activity [5]: 9.75%
4 | Cc1ccccc1N1c2ccc(Cl)cc2S(=O)(=O)c2c(N)n[nH]c21 | 0% | < 5% | –
5 | Nc1nc(N)c2c(n1)N(c1ccc(Cl)c(Cl)c1)c1cc(Cl)ccc1S2(=O)=O | 76% | < 5% | –
6 | Nc1n[nH]c2c1S(=O)(=O)c1cc(Cl)ccc1N2c1ccc(Cl)cc1 | 0% | < 5% | –
7 | COc1cccc(N2c3ccc(Cl)cc3S(=O)(=O)c3c(N)nc(N)nc32)c1 | 0% | < 5% | –
8 | CC(C)CC(=O)N[C@H](C(=O)N[C@H](C(=O)N[C@@H](CC(C)C)[C@@H](O)CC(=O)N[C@@H](C)C(=O)N[C@@H](CC(C)C)[C@@H](O)CC(=O)O)C(C)C)C(C)C [PEPSTATIN] | 92.9% | – | –
9 | Nc1nc(N)c2c(n1)N(c1cccc(Cl)c1)c1cc(Cl)ccc1S2(=O)=O | 0% | < 5% | –
10 | Cc1ccc(N2c3cc(Cl)ccc3S(=O)(=O)c3c(N)n[nH]c32)cc1 | 78.8% | < 5% | –
11 | Nc1nc(N)c2c(n1)N(c1ccccc1)c1ccc(Cl)cc1S2(=O)=O | 0% | < 5% | –
12 | Cc1ccccc1N1c2cc(Cl)ccc2S(=O)(=O)c2c(N)nc(N)nc21 | 72.6% | < 5% | –
13 | Nc1n[nH]c2c1S(=O)(=O)c1ccc(Cl)cc1N2c1ccc(Cl)c(Cl)c1 | 67.6% | < 5% | –
14 | Cc1ccc(N2c3ccc(Cl)cc3S(=O)(=O)c3c(N)n[nH]c32)cc1 | 0% | < 5% | –
15 | Nc1nc(N)c2c(n1)N(c1ccc(Cl)cc1)c1ccc(Cl)cc1S2(=O)=O | 0% | < 5% | –
16 | Nc1nc(N)c2c(n1)N(c1ccc(Br)cc1)c1ccc(Cl)cc1S2(=O)=O | 0% | < 5% | –
17 | Nc1nc(N)c2c(n1)N(c1cccc(Cl)c1)c1ccc(Cl)cc1S2(=O)=O | 0% | < 5% | –
18 | COc1cccc(N2c3cc(Cl)ccc3S(=O)(=O)c3c(N)n[nH]c32)c1 | 47.3% | < 5% | –
19 | CC(=O)N[C@@H](CC(C)C)C(=O)N[C@@H](CC(C)C)C(=O)N[C@H](C=O)CCCNC(=N)N [LEUPEPTIN] | 89.1% | – | –
20 | Nc1n[nH]c2c1S(=O)(=O)c1cc(Cl)ccc1N2c1ccc(Br)cc1 | 0% | < 5% | –
21 | Nc1n[nH]c2c1S(=O)(=O)c1cc(Cl)ccc1N2c1ccc(Cl)c(Cl)c1 | 0% | < 5% | –
22 | COc1cccc(N2c3cc(Cl)ccc3S(=O)(=O)c3c(N)nc(N)nc32)c1 | 56.3% | < 5% | –

Row | SMILES | inhibition at 10 µM [1] | inhibition [2] | further results
23 | Nc1nc(N)c2c(n1)N(c1ccccc1)c1cc(Cl)ccc1S2(=O)=O | 83.7% | < 5% | Activity [3]: 10.8 days; Activity [5]: 12.7%
24 | CCN(CC)CCCC(C)Nc1ccnc2cc(Cl)ccc12 (configuration not stated) [CHLOROQUINE] | 24.1% | – | Activity [6]: 1.3%; Activity [7]: 30 days
25 | Nc1n[nH]c2c1S(=O)(=O)c1cc(Cl)ccc1N2c1cccc(Cl)c1 | 0% | < 5% | –
26 | Cc1ccccc1N1c2ccc(Cl)cc2S(=O)(=O)c2c(N)nc(N)nc21 | 0% | < 5% | –
27 | Nc1nc(N)c2c(n1)N(c1ccc(Cl)cc1)c1cc(Cl)ccc1S2(=O)=O | 67.2% | < 5% | –
28 | Nc1n[nH]c2c1S(=O)(=O)c1ccc(Cl)cc1N2c1cccc(Cl)c1 | 58.9% | 85.4% | Activity [3]: 12.5 days; Activity [5]: 10.33%
29 | COc1cccc(N2c3ccc(Cl)cc3S(=O)(=O)c3c(N)n[nH]c32)c1 | 0% | < 5% | –
30 | Cc1ccc(N2c3ccc(Cl)cc3S(=O)(=O)c3c(N)nc(N)nc32)cc1 | 0% | < 5% | –
31 | COc1ccc(N2c3ccc(Cl)cc3S(=O)(=O)c3c(N)nc(N)nc32)cc1 | 0% | < 5% | –
32 | Nc1n[nH]c2c1S(=O)(=O)c1ccc(Cl)cc1N2c1ccc(Cl)cc1 | 55.8% | < 5% | –
33 | COc1ccc(N2c3ccc(Cl)cc3S(=O)(=O)c3c(N)n[nH]c32)cc1 | 0% | < 5% | –
34 | Nc1n[nH]c2c1S(=O)(=O)c1ccc(Cl)cc1N2c1ccccc1 | 76.4% | < 5% | –
35 | COc1ccc(N2c3cc(Cl)ccc3S(=O)(=O)c3c(N)nc(N)nc32)cc1 | 40.9% | < 5% | –
36 | Nc1n[nH]c2c1S(=O)(=O)c1ccc(Cl)cc1N2c1ccc(Br)cc1 | 26.7% | < 5% | –
37 | COc1ccc(N2c3cc(Cl)ccc3S(=O)(=O)c3c(N)n[nH]c32)cc1 | 54.8% | < 5% | –
38 | Cc1ccc(C)c(N2c3cc(Cl)ccc3S(=O)(=O)c3c(N)nc(N)nc32)c1 | 64.6% | < 5% | –
39 | Cc1ccc(N2c3cc(Cl)ccc3S(=O)(=O)c3c(N)nc(N)nc32)cc1 | 50.1% | < 5% | –
40 | Nc1nc(N)c2c(n1)N(c1ccc(Cl)c(Cl)c1)c1ccc(Cl)cc1S2(=O)=O | 0% | < 5% | –
41 | Cc1ccc(C)c(N2c3cc(Cl)ccc3S(=O)(=O)c3c(N)n[nH]c32)c1 | 69.4% | < 5% | –
42 | Cc1ccc(C)c(N2c3ccc(Cl)cc3S(=O)(=O)c3c(N)nc(N)nc32)c1 | 0% | < 5% | –
43 | Nc1nc(N)c2c(n1)N(c1ccc(Br)cc1)c1cc(Cl)ccc1S2(=O)=O | 49% | < 5% | –
